“And” between values parts separate entries of the source, which are not always exact repeats. Identical values can stand only once. The campaign covered roughly 360,000 compounds. About 3,600 (1%) were called active. The sample as a whole holds a higher share of actives than the screen did. Values without a mark were called inactive.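 The calls were made as follows: active = activation above the mean activation of all test compounds in the run plus 3 SD (cut at about 38% in these data); inactive = the rest.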

Trace amine-associated receptor 1 (Homo sapiens), sequence (Q96RJ0 whole entry, looked up): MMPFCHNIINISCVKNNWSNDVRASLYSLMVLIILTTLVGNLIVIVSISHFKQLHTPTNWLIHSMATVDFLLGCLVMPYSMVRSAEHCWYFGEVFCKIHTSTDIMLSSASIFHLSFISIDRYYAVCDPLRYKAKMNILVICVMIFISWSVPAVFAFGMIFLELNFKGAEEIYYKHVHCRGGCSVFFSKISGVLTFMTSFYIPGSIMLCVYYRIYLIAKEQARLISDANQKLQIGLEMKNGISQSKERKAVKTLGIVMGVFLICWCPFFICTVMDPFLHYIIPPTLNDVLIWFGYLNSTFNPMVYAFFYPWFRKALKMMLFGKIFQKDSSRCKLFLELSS

The test concerns the target Trace amine-associated receptor 1 (Homo sapiens) (UniProt Q96RJ0). In words: human TAAR1 agonists, primary screen, Fluo-8 calcium fluorescence, CHO RD-HGA16 cells (AID 624467). The note with it: CHO RD-HGA16 TAAR1, Fluo-8 calcium fluorescence; at 3 µM; hits give high values; vehicle wells 0%, saturating PEA agonist 100%. Put shortly: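 Test system: RD-HGA16 (CHO) cells co-expressing Gα16 and hTAAR1 / Benchmarks: DMSO vehicle as 0%, PEA at EC100 as 100% / Repeats: no replicates (n 1) / Measure: % activation from peak over basal fluorescence ratio, DMSO-to-PEA scaled / Timing: 17-24 h plating, Fluo-8 75 min 37 °C, 30 min RT / Technique: kinetic Fluo-8 calcium fluorescence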
`Cc1nnc(NC(=O)Nc2ccc(Cl)c(Cl)c2)s1`: the activation was 42% (active).
Take `COC(=O)Cc1nnn2c1[C@H](C)[C@@H](OC)c1cc(Br)ccc1-2`: the activation was 0.26%.
The figure for `CCOC(=O)[C@]12CCCC=C1N(CCC1=CCCCC1)C(=O)[C@H](CC(=O)N1CCOCC1)C2` is -0.62%; for `Cc1c(CNCCc2ccccc2)c(C(=O)O)c(C)n1-c1ccccc1` it is 78.1% (active); for `COC(=O)c1ccccc1NC(=O)CN(Cc1ccc(Cl)cc1)S(C)(=O)=O` it is 8.09%.
With `O=S(=O)(Cc1ccc(Cl)cc1Cl)c1ccc(Cl)cc1`, the activation is 6.28%.
`COCCCN(C(=O)CSCc1ccc(C)cc1)c1c(N)n(Cc2ccccc2)c(=O)[nH]c1=O`: the activation is 0.76%.
Consider `Cc1noc(C)c1NC(=O)Nc1ccc2c(c1)C(=O)N([C@H](C)CO)C[C@H](C)[C@H](CN(C)Cc1ccncc1)OCCCC[C@@H](C)O2`, for which the activation was 2.28%.
In the case of `CCc1c(-c2ccccc2OC)ncn1CCc1ccccc1OC`, the activation was 53% (active).
For the molecule `Cc1cccc(NC(=O)CN2C(=O)CNC2=O)c1`, the activation is 6.24%.
The figure for `CC(C)C(=O)Nc1nnc(SCC(=O)N2C(C)CCCC2C)s1` (stereo not drawn) is 2.6%; for `COc1ccc(NC(=S)Nc2ccc(S(N)(=O)=O)cc2)c(C)c1` it is 5.94%; for `Fc1ccc(NC(=S)N2CCc3[nH]c4ccccc4c3C2)cc1` it is 51.5% (active).
On to `COc1cc2c(cc1OC)CN(C(C)C(=O)Nc1cccc(S(=O)(=O)N3CCOCC3)c1)CC2` (stereo not drawn), for which the activation is 0.59%.
Take `COCCNC(=O)C1CCN(C(=O)C2CC(=O)N(c3ccc(C)cc3)C2)CC1` (stereo not drawn): the activation is -0.76%.
For `COCCCNC(=S)NC(=O)c1ccc([N+](=O)[O-])cc1`, the activation was 0.22%.
The figure for `O=C(/C=C/[C@H]1O[C@@H](n2cnc3c(NC(=O)c4ccccc4)ncnc32)[C@H](O)[C@@H]1O)NCc1ccccc1` is 54.8% (active); for `O=C(Nc1ccc(Cl)cc1)Nc1ccc(Oc2cccnc2)nc1` it is 35.4%; for `O=Cc1c(NCCCN2CCCC2=O)c2ccccc2[nH]c1=O` it is 1.42%.
`COc1ccccc1CNC(=O)c1ccc(CS(=O)(=O)c2ccccc2)o1`: the activation was 11.9%.
The figure for `CC(C)Oc1ccc(/C=N/NC(=O)c2nnn(-c3nonc3N)c2CN(C)C2CCCCC2)cc1` is 19.2%; for `CC(C)(C)C(c1nc2ccccc2[nH]1)n1c(Cc2csc3ccccc23)nc2ccccc21` (stereo not drawn) it is 0.77%.
As to `COc1ccc(NC(=O)C2C3CCC(O3)C2C(=O)O)cc1OC` (stereo not drawn), the activation was 2.71%.
`CC(C)CCNC(=O)Cn1c(=O)oc2cc(S(=O)(=O)N3CC(C)CC(C)C3)ccc21` (stereo not drawn): the activation is 4.15%.
In the case of `Nc1ccn([C@@H]2O[C@H](C(=O)N[C@H]3CCCCNC3=O)[C@@H](O)[C@H]2O)c(=O)n1`, the activation was -0.44%.
Take `COc1ccc(C2(C)NC(=O)N(CC(=O)c3ccc4c(c3)OCO4)C2=O)cc1` (stereo not drawn): the activation was 25.5%.
The figure for `O=C(NCCN1CCOCC1)/C(=C/c1ccc(F)cc1)NC(=O)c1ccccc1` is -2.27%.
On to `CC(=O)c1ccc(Nc2nc(C(N)c3ccccc3)cs2)cc1` (stereo not drawn), for which the activation is 4.52%.
As to `CC(C)C(=O)Nc1ccc2c(c1)oc1ccccc12`, the activation is 6.67%.
Turning to `CCc1nn(CCCN2CCN(c3cccc(Cl)c3)CC2)c(=O)n1CCOc1ccccc1`, the activation was 5.08% and 3.96%.
The figure for `Cc1cc(C)n(CCNS(=O)(=O)c2ccc(Cl)cc2)n1` is 2.21%.
As to `NC(=O)c1ncn([C@@H]2O[C@H](C(=O)O)[C@@H](O)[C@H]2O)n1`, the activation is 1.97%.
`Cc1ccc(N2C(=O)CC(NCc3ccc4c(c3)OCO4)C2=O)cc1Cl` (stereo not drawn): the activation is 1.12%.
The figure for `Cc1ccc2oc(=O)ccc2c1` is 0.04%; for `Cn1c(=O)c(=O)n(C)c2cc(S(=O)(=O)NCCc3ccccc3)ccc21` it is 82.3% (active).
With `COc1cc(OC)cc(C(=O)N[C@H](C(=O)OCC(=O)NC(C)c2ccccc2)C(C)C)c1` (stereo partly drawn), the activation is 78.4% (active).
The figure for `COC(=O)C(C(=O)OC)c1ccccc1NS(=O)(=O)c1cccc2ccccc12` is -0.61%; for `CCC(CC)NC(=O)CSc1nnc(-c2c[nH]c3ccccc23)o1` it is 3.45%; for `O=S1(=O)c2c(cccc2N2CCCCC2)O[C@H](COCc2ccccc2)CN1C1CC1` it is -0.15%.
The figure for `CCOC(=O)Cc1csc(NC(=O)Nc2ccccc2)n1` is 51.5% (active); for `Cc1ccc(C)n1-c1ccncc1` it is 2.15%.
Consider `CCCCCCCCN1C(=O)[C@@H](CC(=O)N2CCN(C(=O)OCC)CC2)C[C@@]2(C(=O)OC)C1=C[C@H](C1CCCC1)O[C@@H]2C`, for which the activation was -2.04%.
As for `Cc1cc(OCCCC(=O)NCCN2C(=O)S/C(=C\c3cccnc3)C2=O)ccc1Cl`, the activation is 16.7%.
Consider `O=C(/C=C/c1ccco1)NC(=S)N1CCCCC1`, for which the activation is 1.82%.
Take `Cc1cc(CN(C)C(=O)c2cc(COc3ccc(C)c(C)c3)on2)n[nH]1`: the activation is 2.87%.
Consider `Cc1ccc2c(c1)N(S(=O)(=O)c1cc(-c3cc(C)no3)ccc1C)CCO2`, for which the activation is 0.2%.
For the molecule `CCc1c(-c2ccc(F)cc2)ncn1Cc1cccc(-c2ccccc2)c1`, the activation is 0.6%.
As to `COc1ccc(C(N)c2csc(NC(=O)Nc3cccc(C(F)(F)F)c3)n2)cc1` (stereo not drawn), the activation is 50.9% (active).
Take `C[C@H](CO)N1C[C@H](C)[C@@H](CN(C)C(=O)Nc2ccccc2F)OCc2cn(nn2)CCCC1=O`: the activation was 0.9%.
`Cc1ccc(S(=O)(=O)N(CC(=O)N2CCc3ccccc3C2)c2cccc(Cl)c2)cc1`: the activation is 49.8% (active).
The figure for `COC(=O)C1=C(C)N(Cc2ccccc2C(F)(F)F)C(=NCC2CC2)NC1c1cccc(Cl)c1` (stereo not drawn) is 26.6%.
`COc1ccc(NC(=O)N(C)C[C@@H]2OCCCC[C@@H](C)Oc3ccc(NC(=O)NC4CCCCC4)cc3C(=O)N([C@H](C)CO)C[C@@H]2C)cc1`: the activation is 0.43%.
`OC(CCl)CCl`: the activation is 4.28%.

(Values after PubChem BioAssay AID624467 (The Scripps Research Institute Molecular Screening Center, 2012).)
